m5-HT2A agonist: activates the mouse 5-HT2A serotonin receptor | 0.66% of 360,000 active | AID 624169 | activation, % at 7.6 µM | CHO-K1 mHTR2A beta-arrestin complementation, luminescence; percent of 30 µM serotonin response;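 active = activation above a run cutoff, the mean activation of all tested compounds plus 3 SD, cut at about 14% in these data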
Beta2AR agonist: human beta-2 adrenergic receptor agonism by FAP; P07550; Am2.2-beta2AR cells, FAP receptor internalization, flow cytometry; response, % (concentration not given with the values); 0.43% of 340,000 active; AID 504454;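 active = response above a set limit, near 3 SD of response in nonfluorescent compounds, cut at about 42% in these data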
Target sequence (P07550 whole entry, looked up): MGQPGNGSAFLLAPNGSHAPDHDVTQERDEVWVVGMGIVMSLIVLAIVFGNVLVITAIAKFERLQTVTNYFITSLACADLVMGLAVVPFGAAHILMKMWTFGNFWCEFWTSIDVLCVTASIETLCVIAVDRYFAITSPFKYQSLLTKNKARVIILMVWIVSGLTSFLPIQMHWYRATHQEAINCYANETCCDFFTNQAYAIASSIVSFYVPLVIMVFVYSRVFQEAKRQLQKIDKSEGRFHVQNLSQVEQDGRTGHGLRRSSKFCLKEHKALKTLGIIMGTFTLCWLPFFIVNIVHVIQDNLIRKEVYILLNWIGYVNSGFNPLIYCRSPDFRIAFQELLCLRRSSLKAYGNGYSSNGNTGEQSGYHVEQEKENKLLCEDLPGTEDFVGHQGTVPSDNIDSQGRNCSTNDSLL
MC4R barr agon: human MC4R agonism via beta-arrestin; 0.98% of 360,000 active; P32245; U2OS MC4R beta-arrestin complementation, luminescence; percent of melanotan II response, DMSO zero; AID 540308; activation, % at 8.9 µM;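 active = activation above a per-plate cutoff, the mean activation of sample wells on that plate plus 3 SD, cut at about 8% in these data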
TAAR1 antag: human TAAR1 antagonism; Q96RJ0; CHO RD-HGA16 TAAR1, Fluo-8 calcium fluorescence, antagonist; inhibition, % at 3 µM; 1.5% of 360,000 active;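 active = inhibition above a per-plate cutoff, the mean inhibition of test compounds on that plate plus 3 SD, cut at about 49% in these data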
Target sequence (Q96RJ0 whole entry, looked up): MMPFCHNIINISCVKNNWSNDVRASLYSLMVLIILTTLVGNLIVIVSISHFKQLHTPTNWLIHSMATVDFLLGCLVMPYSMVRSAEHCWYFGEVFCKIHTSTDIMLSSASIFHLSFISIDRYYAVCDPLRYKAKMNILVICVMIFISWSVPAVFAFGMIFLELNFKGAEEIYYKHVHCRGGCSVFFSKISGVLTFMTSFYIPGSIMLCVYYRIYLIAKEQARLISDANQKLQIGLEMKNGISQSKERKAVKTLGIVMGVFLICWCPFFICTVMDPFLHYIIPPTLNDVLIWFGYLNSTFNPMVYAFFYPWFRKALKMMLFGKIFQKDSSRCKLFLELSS
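System: RD-HGA16 CHO cells with stable hTAAR1 and Gα16 | Probe or stimulus: EC80 β-phenethylamine stimulus | Dosing: 3 µM, single point | Times: Dye loading 75 min at 37 °C, then 30 min room temperature | Measured by: Fluo-8 calcium-sensitive fluorescence | Read-out basis: % inhibition of agonist calcium response | Replicates: n of 1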
TAAR1 ag: agonists of human TAAR1. CHO RD-HGA16 TAAR1, Fluo-8 calcium fluorescence; vehicle wells 0%, saturating PEA agonist 100%. 0.99% of 360,000 active. activation, % at 3 µM;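 active = activation above the mean activation of all test compounds in the run plus 3 SD, cut at about 38% in these data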
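Repeats: no replicates (n 1) | Material: CHO-derived RD-HGA16 cells with stable Gα16 and human TAAR1 | Technique: Kinetic Fluo-8 calcium fluorescence | Schedule: 17-24 h seeding, 75 min 37 °C dye, 30 min RT | Evaluation: % activation from peak over basal fluorescence ratio, DMSO-to-PEA scaled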
MC4R antag cAMP: blocks human MC4R cAMP signaling. P32245. MC4R-expressing cells, MTII-stimulated cAMP, LANCE TR-FRET. inhibition, % at 6.5 µM. 0.48% of 360,000 active. AID 540295;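 active = inhibition above its plate's cutoff, the mean of tested wells on that plate plus 3 SD, cut at about 29% in these data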
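Material – human MC4R-expressing U2OS cells · Repeats – no replicates · Detection – TR-FRET with Eu-cAMP and labeled anti-cAMP, 671 nm · Times – compound 30 min, challenge 1 h, detection 1 h · Compound – single nominal compound dose of 6.5 µM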
A number is an active result. Shown are actives, neighbours in structure and some others; about 4.3% of the full set was active somewhere.

How did Cc1ccc(NC(=O)CSc2nnc(C3CC3)n2C)cc1S(=O)(=O)N1CCCCC1 do in these assays?
m5-HT2A agonist: inactive; Beta2AR agonist: inactive; MC4R barr agon: inactive; TAAR1 antag: inactive; TAAR1 ag: inactive; MC4R antag cAMP: inactive

Results for COc1ccccc1CN1CCNC(=O)C1CC(=O)N(C)C1CCOCC1 (configuration not stated) ?
m5-HT2A agonist: inactive; MC4R barr agon: inactive; TAAR1 antag: inactive; TAAR1 ag: inactive; MC4R antag cAMP: inactive

Results for CC(=O)CSc1nnc(-c2ccc(S(=O)(=O)N3CCOCC3)cc2)n1C ?
m5-HT2A agonist: inactive; Beta2AR agonist: inactive; MC4R barr agon: inactive; TAAR1 antag: inactive; TAAR1 ag: inactive; MC4R antag cAMP: inactive

What do the screens show for `CCOC(=O)C1=CCN(S(=O)(=O)c2cccc(Cl)c2)C1c1cccc(Br)c1` (configuration not stated)?
TAAR1 antag: inactive; TAAR1 ag: inactive

How did COc1ccc(OC)c(-c2nn(-c3ccccc3)cc2C(=O)NC2(C)CCS(=O)(=O)C2)c1 (configuration not stated) do in these assays?
m5-HT2A agonist: inactive; MC4R barr agon: inactive; TAAR1 antag: inactive; TAAR1 ag: inactive; MC4R antag cAMP: inactive

How did Cc1nn(-c2ccccc2)c(C)c1NC(=O)COC(=O)c1ccc(S(=O)(=O)C(F)F)cc1 do in these assays?
m5-HT2A agonist: inactive; Beta2AR agonist: inactive; MC4R barr agon: inactive; TAAR1 antag: 48.6; TAAR1 ag: inactive; MC4R antag cAMP: inactive

Results for C=CCNc1nc(S(=O)Cc2ccc(C)cc2)nc2c1CCCC2 (configuration not stated) ?
m5-HT2A agonist: inactive; Beta2AR agonist: 53; MC4R barr agon: inactive; TAAR1 antag: inactive; TAAR1 ag: inactive; MC4R antag cAMP: inactive

Results for COc1ccc(-c2nn(C)c(=O)c3ccccc23)cc1NC(=O)Cn1nc(C)c2ccccc2c1=O ?
m5-HT2A agonist: inactive; Beta2AR agonist: 48; MC4R barr agon: inactive; TAAR1 antag: inactive; TAAR1 ag: inactive; MC4R antag cAMP: inactive

What do the screens show for `N#CC1=C(N)SC(N)=C(C#N)C1CCc1ccccc1`?
m5-HT2A agonist: inactive; Beta2AR agonist: inactive; MC4R barr agon: inactive; TAAR1 antag: inactive; TAAR1 ag: inactive; MC4R antag cAMP: inactive

What do the screens show for `O=C(CSCC(=O)Nc1nc(-c2ccc3c(c2)OCO3)cs1)Nc1nccs1`?
m5-HT2A agonist: inactive; Beta2AR agonist: inactive; MC4R barr agon: inactive; TAAR1 antag: 54; TAAR1 ag: inactive; MC4R antag cAMP: inactive

What do the screens show for `O=C(c1ccccc1)c1cc(Cl)ccc1N1C(=O)C=CC1=O`?
m5-HT2A agonist: inactive; Beta2AR agonist: 43; MC4R barr agon: inactive; TAAR1 antag: inactive; TAAR1 ag: inactive; MC4R antag cAMP: 58

Results for CC(C)[C@@H](C(=O)NC1CCCC1)N1C(=O)N2CCc3c([nH]c4ccccc34)[C@@]2(C)C1=O ?
m5-HT2A agonist: inactive; Beta2AR agonist: inactive; MC4R barr agon: inactive; TAAR1 antag: inactive; TAAR1 ag: inactive; MC4R antag cAMP: inactive

How did COc1cc(/C=C/[N+](=O)[O-])ccc1OC(=O)c1cc2ccccc2oc1=O do in these assays?
m5-HT2A agonist: inactive; Beta2AR agonist: 54; MC4R barr agon: inactive; TAAR1 antag: inactive; TAAR1 ag: inactive; MC4R antag cAMP: inactive

How did CNc1cnn(-c2ccccc2)c(=O)c1Cl do in these assays?
m5-HT2A agonist: inactive; Beta2AR agonist: inactive; MC4R barr agon: inactive; TAAR1 antag: inactive; TAAR1 ag: inactive; MC4R antag cAMP: inactive

What do the screens show for `Cc1ccccc1C(=O)Oc1cccc(Nc2ncnc3ccccc23)c1`?
m5-HT2A agonist: inactive; Beta2AR agonist: inactive; MC4R barr agon: inactive; TAAR1 antag: 53; TAAR1 ag: inactive; MC4R antag cAMP: inactive

What do the screens show for `CC(=O)O[C@H]1CC[C@]2(C)C3CC[C@]4(C)[C@@H]([C@H](C)/C=C/[C@H](C)C(C)C)CC[C@H]4[C@@]34C=C[C@]2(C1)N(C(=O)c1ccccc1)O4` (some centres not stated)?
TAAR1 antag: inactive; TAAR1 ag: inactive

What do the screens show for `Cc1ccc(N(CC(=O)NCc2ccc(F)cc2)S(=O)(=O)c2c(C)nn(C)c2C)cc1`?
m5-HT2A agonist: inactive; Beta2AR agonist: inactive; MC4R barr agon: inactive; TAAR1 antag: inactive; TAAR1 ag: inactive; MC4R antag cAMP: inactive

What do the screens show for `Clc1ccc2c(N/N=C/c3cccc(Br)c3)ccnc2c1`?
m5-HT2A agonist: inactive; Beta2AR agonist: 46.1; MC4R barr agon: inactive; TAAR1 antag: inactive; TAAR1 ag: inactive; MC4R antag cAMP: inactive

How did Cc1cc(/C=C2/NC(=O)N(Cc3ccccc3F)C2=O)c(C)n1-c1ccccn1 do in these assays?
m5-HT2A agonist: inactive; Beta2AR agonist: inactive; MC4R barr agon: inactive; TAAR1 antag: inactive; TAAR1 ag: inactive; MC4R antag cAMP: inactive

How did COc1ccc(NC(=O)c2cc(-c3cc(OC)c(OC)c(OC)c3)nc3ccccc23)cc1OC do in these assays?
m5-HT2A agonist: inactive; Beta2AR agonist: inactive; MC4R barr agon: inactive; TAAR1 antag: 55; TAAR1 ag: inactive; MC4R antag cAMP: inactive

How did O=C(c1ncc[nH]1)c1ccccc1C(=O)N1CCOCC1 do in these assays?
m5-HT2A agonist: inactive; Beta2AR agonist: inactive; MC4R barr agon: inactive; TAAR1 antag: inactive; TAAR1 ag: inactive; MC4R antag cAMP: inactive

How did COc1ccc(S(=O)(=O)/N=C2\C=C(Nc3ccc(O)cc3)C(=O)c3ccccc32)cc1 do in these assays?
m5-HT2A agonist: inactive; Beta2AR agonist: 52; MC4R barr agon: inactive; TAAR1 antag: 51; TAAR1 ag: inactive; MC4R antag cAMP: inactive

What do the screens show for `CCOC(=O)c1ccc(NC(=O)Cn2ncc(Cl)c(Cl)c2=O)cc1`?
m5-HT2A agonist: inactive; Beta2AR agonist: 74; MC4R barr agon: inactive; TAAR1 antag: inactive; TAAR1 ag: inactive; MC4R antag cAMP: inactive

How did O=C(N/N=C/c1ccc(O)cc1)Nc1cccc2nsnc12 do in these assays?
m5-HT2A agonist: inactive; Beta2AR agonist: inactive; MC4R barr agon: inactive; TAAR1 antag: 67; TAAR1 ag: 38; MC4R antag cAMP: inactive

Results for COc1ccc(CC(=O)Nc2nc(-c3ccc(F)c(F)c3)cs2)cc1 ?
m5-HT2A agonist: inactive; Beta2AR agonist: inactive; MC4R barr agon: inactive; TAAR1 antag: inactive; TAAR1 ag: inactive; MC4R antag cAMP: inactive

Results for COc1cc(CNC(=O)c2cc(-c3cc(F)ccc3OCC3CCCO3)n[nH]2)cc(OC)c1 (configuration not stated) ?
m5-HT2A agonist: inactive; MC4R barr agon: inactive; TAAR1 antag: 52.7; TAAR1 ag: inactive; MC4R antag cAMP: inactive

What do the screens show for `Cc1cc(C)c(CN2CCN(C(=O)Cn3cnc(C(=O)Nc4ccc(C)c(C)c4)n3)CC2)c(C)c1`?
m5-HT2A agonist: inactive; Beta2AR agonist: inactive; MC4R barr agon: inactive; TAAR1 antag: 56; TAAR1 ag: inactive; MC4R antag cAMP: inactive

Results for O=C(CCC(=O)Nc1ccccc1Cl)N/N=C/c1c[nH]c2ccccc12 ?
m5-HT2A agonist: 22; Beta2AR agonist: inactive; MC4R barr agon: inactive; TAAR1 antag: inactive; TAAR1 ag: inactive; MC4R antag cAMP: inactive

How did C=CCn1c(SCC(=O)NCc2ccco2)nc2ccccc2c1=O do in these assays?
m5-HT2A agonist: inactive; Beta2AR agonist: inactive; MC4R barr agon: inactive; TAAR1 antag: inactive; TAAR1 ag: inactive; MC4R antag cAMP: inactive

Results for CC(C)CC1C(=O)N(Cc2cn(CCC3OCCO3)nn2)CCS(=O)(=O)N1Cc1ccc(-c2ccc(F)cc2)cc1 (configuration not stated) ?
m5-HT2A agonist: inactive; MC4R barr agon: inactive; TAAR1 antag: 53.7; TAAR1 ag: inactive; MC4R antag cAMP: inactive

Source: PubChem (several laboratories)
